According to the M2OR odorant receptor database:
Positions count from the first letter of the chain named.

What was measured:
Settings in all cases: stereoisomer not certain
OR2T34 (Homo sapiens) = target: T1, OR2T34 (Homo sapiens) (UniProt Q8NGX1)
T1 sequence (whole entry): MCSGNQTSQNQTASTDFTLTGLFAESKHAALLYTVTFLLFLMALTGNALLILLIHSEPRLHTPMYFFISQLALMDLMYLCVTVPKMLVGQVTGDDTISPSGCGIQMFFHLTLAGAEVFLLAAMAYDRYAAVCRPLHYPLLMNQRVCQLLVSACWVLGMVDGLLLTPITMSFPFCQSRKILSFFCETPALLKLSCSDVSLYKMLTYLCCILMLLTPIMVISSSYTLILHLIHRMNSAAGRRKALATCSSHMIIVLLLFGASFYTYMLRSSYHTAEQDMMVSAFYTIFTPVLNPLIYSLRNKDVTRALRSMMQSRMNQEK
Method in brief: (§1)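 Values were gathered from published papers (main text and supplementary material), with extra details requested from the original authors when needed, and checked for typos and inconsistencies. Each receptor–molecule pair is called responsive (active) if the original authors judged the measured signal statistically different from baseline, and non-responsive (inactive) otherwise. Assay methods varied by source, often transient mammalian cell-line luciferase assays. Recorded details include cell line, G-protein, co-transfected protein and tags.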

OR2T11 (Homo sapiens) = target: T2, OR2T11 (Homo sapiens) (UniProt Q8NH01)
T2 sequence (whole entry): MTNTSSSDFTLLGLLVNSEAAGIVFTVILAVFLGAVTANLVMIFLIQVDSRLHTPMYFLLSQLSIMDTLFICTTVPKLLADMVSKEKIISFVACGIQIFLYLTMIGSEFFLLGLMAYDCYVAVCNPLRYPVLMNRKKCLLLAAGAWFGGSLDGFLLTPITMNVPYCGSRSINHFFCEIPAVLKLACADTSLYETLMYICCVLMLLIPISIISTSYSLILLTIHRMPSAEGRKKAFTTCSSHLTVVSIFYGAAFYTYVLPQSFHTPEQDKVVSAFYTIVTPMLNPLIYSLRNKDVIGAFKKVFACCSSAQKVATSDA
Method in brief: as §1

OR2T12 (Homo sapiens) = target: T3, OR2T12 (Homo sapiens) (UniProt Q8NG77)
T3 sequence (whole entry): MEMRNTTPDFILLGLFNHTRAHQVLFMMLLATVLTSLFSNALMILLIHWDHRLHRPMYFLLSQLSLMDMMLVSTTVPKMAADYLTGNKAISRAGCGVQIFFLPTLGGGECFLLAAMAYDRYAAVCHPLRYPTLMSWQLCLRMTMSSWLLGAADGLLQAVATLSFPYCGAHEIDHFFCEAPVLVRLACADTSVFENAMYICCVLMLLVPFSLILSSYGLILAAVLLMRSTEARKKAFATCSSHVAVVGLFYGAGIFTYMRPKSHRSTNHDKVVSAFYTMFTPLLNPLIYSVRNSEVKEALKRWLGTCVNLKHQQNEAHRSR
Method in brief: as §1

OR2T2 (Homo sapiens) = target: T4, OR2T2 (Homo sapiens) (UniProt Q6IF00)
T4 sequence (whole entry): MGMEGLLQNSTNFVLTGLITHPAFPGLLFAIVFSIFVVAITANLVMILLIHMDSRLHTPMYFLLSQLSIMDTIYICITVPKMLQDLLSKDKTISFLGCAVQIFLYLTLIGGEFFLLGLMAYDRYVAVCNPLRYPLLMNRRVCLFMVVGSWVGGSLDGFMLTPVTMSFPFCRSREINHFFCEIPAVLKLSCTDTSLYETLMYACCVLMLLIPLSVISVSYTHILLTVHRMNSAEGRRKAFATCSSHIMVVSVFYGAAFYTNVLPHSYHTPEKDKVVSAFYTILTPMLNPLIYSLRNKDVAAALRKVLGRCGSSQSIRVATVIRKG
Method in brief: as §1

OR2T27 (Homo sapiens) = target: T5, OR2T27 (Homo sapiens) (UniProt Q8NH04)
T5 sequence (whole entry): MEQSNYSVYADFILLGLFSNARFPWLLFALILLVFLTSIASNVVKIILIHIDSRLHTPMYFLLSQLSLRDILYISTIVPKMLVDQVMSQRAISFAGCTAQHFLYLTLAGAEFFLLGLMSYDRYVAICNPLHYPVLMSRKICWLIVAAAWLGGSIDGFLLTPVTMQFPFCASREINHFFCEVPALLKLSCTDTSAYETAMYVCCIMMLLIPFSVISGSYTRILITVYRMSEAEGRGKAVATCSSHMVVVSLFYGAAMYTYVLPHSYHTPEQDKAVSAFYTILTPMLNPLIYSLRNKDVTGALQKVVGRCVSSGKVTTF
Method in brief: as §1

OR2T29 (Homo sapiens) = target: T6, OR2T29 (Homo sapiens) (UniProt Q8NH02)
T6 sequence (whole entry): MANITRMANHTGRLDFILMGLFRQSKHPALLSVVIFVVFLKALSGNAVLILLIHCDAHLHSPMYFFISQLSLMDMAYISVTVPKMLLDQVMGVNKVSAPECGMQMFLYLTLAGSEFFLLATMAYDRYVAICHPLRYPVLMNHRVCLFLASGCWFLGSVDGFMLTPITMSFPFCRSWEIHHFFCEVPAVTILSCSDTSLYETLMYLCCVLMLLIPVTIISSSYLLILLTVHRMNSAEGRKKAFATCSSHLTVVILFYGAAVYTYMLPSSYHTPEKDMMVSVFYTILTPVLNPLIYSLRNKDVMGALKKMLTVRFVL
Method in brief: as §1

OR2T3 (Homo sapiens) = target: T7, OR2T3 (Homo sapiens) (UniProt Q8NH03)
T7 sequence (whole entry): T1 sequence (whole entry) with H109Y, M202T, T204M, T214A, R239H, R267P
Method in brief: as §1

OR2T33 (Homo sapiens) = target: T8, OR2T33 (Homo sapiens) (UniProt Q8NG76)
T8 sequence (whole entry): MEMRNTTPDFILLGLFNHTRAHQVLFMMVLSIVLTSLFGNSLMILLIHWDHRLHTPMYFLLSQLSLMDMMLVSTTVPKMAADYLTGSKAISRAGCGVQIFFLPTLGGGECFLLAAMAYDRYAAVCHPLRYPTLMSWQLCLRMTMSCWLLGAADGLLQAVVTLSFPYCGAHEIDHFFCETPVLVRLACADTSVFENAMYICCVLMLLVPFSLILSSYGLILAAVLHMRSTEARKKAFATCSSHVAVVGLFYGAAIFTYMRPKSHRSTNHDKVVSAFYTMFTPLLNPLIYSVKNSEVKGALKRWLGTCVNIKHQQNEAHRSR
Method in brief: as §1

OR2T35 (Homo sapiens) = target: T9, OR2T35 (Homo sapiens) (UniProt Q8NGX2)
T9 sequence (whole entry): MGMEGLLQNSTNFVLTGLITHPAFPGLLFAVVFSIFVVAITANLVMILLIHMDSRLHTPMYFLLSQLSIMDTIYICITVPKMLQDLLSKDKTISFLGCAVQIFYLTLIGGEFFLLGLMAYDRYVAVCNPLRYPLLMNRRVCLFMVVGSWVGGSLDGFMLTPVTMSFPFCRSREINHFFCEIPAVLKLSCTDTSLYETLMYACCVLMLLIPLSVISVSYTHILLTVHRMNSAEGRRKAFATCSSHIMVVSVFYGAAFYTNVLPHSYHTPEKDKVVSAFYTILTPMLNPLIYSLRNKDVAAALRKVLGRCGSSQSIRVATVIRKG
Method in brief: as §1

OR2T4 (Homo sapiens) = target: T10, OR2T4 (Homo sapiens) (UniProt Q8NH00)
T10 sequence (whole entry): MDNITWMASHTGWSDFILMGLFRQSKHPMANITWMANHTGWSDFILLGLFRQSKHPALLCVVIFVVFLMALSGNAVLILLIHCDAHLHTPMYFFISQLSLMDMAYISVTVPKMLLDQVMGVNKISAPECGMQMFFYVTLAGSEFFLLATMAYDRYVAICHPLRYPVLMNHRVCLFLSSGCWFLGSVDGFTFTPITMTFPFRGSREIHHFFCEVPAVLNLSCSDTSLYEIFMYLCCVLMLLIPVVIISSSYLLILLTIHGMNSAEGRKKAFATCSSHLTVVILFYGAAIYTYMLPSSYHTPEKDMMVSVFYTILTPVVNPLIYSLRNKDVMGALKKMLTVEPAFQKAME
Method in brief: as §1

OR2T5 (Homo sapiens) = target: T11, OR2T5 (Homo sapiens) (UniProt Q6IEZ7)
T11 sequence (whole entry): T6 sequence (whole entry) with R13K, Q24R
Method in brief: as §1

OR2T6 (Homo sapiens) = target: T12, OR2T6 (Homo sapiens) (UniProt Q8NHC8)
T12 sequence (whole entry): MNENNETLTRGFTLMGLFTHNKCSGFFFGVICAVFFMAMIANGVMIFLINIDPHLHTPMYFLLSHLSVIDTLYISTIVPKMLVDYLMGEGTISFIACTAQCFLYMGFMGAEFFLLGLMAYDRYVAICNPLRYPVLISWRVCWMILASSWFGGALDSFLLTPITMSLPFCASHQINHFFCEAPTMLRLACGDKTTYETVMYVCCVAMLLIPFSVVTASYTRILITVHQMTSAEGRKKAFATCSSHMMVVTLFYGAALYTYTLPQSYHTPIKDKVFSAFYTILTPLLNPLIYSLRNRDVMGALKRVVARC
Method in brief: as §1

OR2T2 L104F L262Q = test system: T13, OR2T2 L104F L262Q
T13 sequence (whole entry): T4 sequence (whole entry) with L104F, L262Q
Method in brief: as §1

OR2T2 L104F = test system: T14, OR2T2 L104F
T14 sequence (whole entry): T4 sequence (whole entry) with L104F
Method in brief: as §1

OR2T2 Q313H = test system: T15, OR2T2 Q313H
T15 sequence (whole entry): T4 sequence (whole entry) with Q313H
Method in brief: as §1

OR2T3 R298C = test system: T16, OR2T3 R298C
T16 sequence (whole entry): T1 sequence (whole entry) with H109Y, M202T, T204M, T214A, R239H, R267P, R298C
Method in brief: as §1

OR2T3 Y109H = test system: T17, OR2T3 Y109H
T17 sequence (whole entry): T1 sequence (whole entry) with M202T, T204M, T214A, R239H, R267P
Method in brief: as §1

OR2T5 K13R K41M G45E = test system: T18, OR2T5 K13R K41M G45E
T18 sequence (whole entry): T6 sequence (whole entry) with Q24R, K41M, G45E
Method in brief: as §1

OR2T3 L256F = test system: T19, OR2T3 L256F
T19 sequence (whole entry): T1 sequence (whole entry) with H109Y, M202T, T204M, T214A, R239H, L256F, R267P
Method in brief: as §1

OR2T5 K13R L134F = test system: T20, OR2T5 K13R L134F
T20 sequence (whole entry): T6 sequence (whole entry) with Q24R, L134F
Method in brief: as §1

Measured: odorant receptor agonist call

CC(C)=CCCC(C)CC=O (stereo not drawn)
inactive: OR2T34 (Homo sapiens)

CC=CC(=O)C1C(C)=CCCC1(C)C (stereo not drawn)
active: OR2T34 (Homo sapiens)

CC(CO)CS (stereo not drawn)
not listed: OR2T2 L104F L262Q | OR2T2 L104F | OR2T2 Q313H | OR2T3 R298C | OR2T3 Y109H | OR2T5 K13R K41M G45E | OR2T3 L256F | OR2T5 K13R L134F
inactive: all other assays above

CCCC(C)C(=O)OCC (stereo not drawn)
inactive: OR2T34 (Homo sapiens)

C=CC(C)(O)CCC=C(C)CCC=C(C)C (stereo not drawn)
inactive: OR2T34 (Homo sapiens)

CC(C)(C)C1CCCCC1OCCCCO (stereo not drawn)
inactive: OR2T34 (Homo sapiens)

CC(C)=CCCC(C)=CCO
inactive: OR2T34 (Homo sapiens) | OR2T4 (Homo sapiens)

CCCCCCC=CCCC=O
not listed: OR2T3 L256F | OR2T5 K13R L134F
inactive: all other assays above

CC1=C(O)C(=O)OC1C (stereo not drawn)
inactive: all assays above

CC1CC(C)(c2ccccc2)CO1 (stereo not drawn)
inactive: OR2T34 (Homo sapiens)

CCC(S)C(C)CO (stereo not drawn)
not listed: OR2T2 L104F L262Q | OR2T2 L104F | OR2T2 Q313H | OR2T3 R298C | OR2T3 Y109H | OR2T5 K13R K41M G45E | OR2T3 L256F | OR2T5 K13R L134F
inactive: all other assays above

OCc1ccccc1
inactive: OR2T34 (Homo sapiens)

CCCCCC1COCCC1OC(C)=O (stereo not drawn)
inactive: OR2T34 (Homo sapiens)

Cc1occc(=O)c1OC(=O)C(C)C
inactive: OR2T34 (Homo sapiens)

CC1=NC(C)C(C)S1 (stereo not drawn)
inactive: all assays above

CCCCC(S)C(C)CO (stereo not drawn)
not listed: OR2T2 L104F L262Q | OR2T2 L104F | OR2T2 Q313H | OR2T3 R298C | OR2T3 Y109H | OR2T5 K13R K41M G45E | OR2T3 L256F | OR2T5 K13R L134F
inactive: all other assays above

CCCCC1CCC(=O)O1 (stereo not drawn)
inactive: OR2T34 (Homo sapiens)

CC1CCCCCCCCCCCCC(=O)C1 (stereo not drawn)
not listed: OR2T2 L104F L262Q | OR2T2 L104F | OR2T2 Q313H | OR2T3 R298C | OR2T3 Y109H | OR2T5 K13R K41M G45E | OR2T3 L256F | OR2T5 K13R L134F
inactive: all other assays above
